Source: PubChem BioAssay (Sanford-Burnham Center for Chemical Genomics)
Hits are enriched below; roughly 3% of the tested compounds scored in any of these assays.
UBC13 polyUb: human UBC13 polyubiquitination inhibition | P61088 | UBC13 polyubiquitin chain formation, TR-FRET | inhibition, % at 20 µM | 0.47% of 330,000 active | AID 485273; in the data active = inhibition above about 45%, passing the limit was not always enough
Target sequence (P61088 whole entry, looked up): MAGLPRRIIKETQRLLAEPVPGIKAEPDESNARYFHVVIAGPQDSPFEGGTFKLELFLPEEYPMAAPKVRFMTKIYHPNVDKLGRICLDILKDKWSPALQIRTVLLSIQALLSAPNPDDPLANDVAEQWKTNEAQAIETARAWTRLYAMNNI
SENP7 inh: SENP7 protease inhibition; AID 434973; 1.5% of 330,000 active; recombinant SENP7, Z-RLRGG-aminoluciferin luminescence, 40 min; inhibition, % at 5 µM;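 active = inhibition above about 50% at the single test dose, limit read from the data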;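 note: plate controls were DMSO with enzyme for no effect and no enzyme buffer wells for full effect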
SENP6 inh: blocks the human protease SENP6 | AID 2599 | 1.8% of 330,000 active | inhibition, % at 10 µM | Recombinant SENP6 catalytic domain, aminoluciferin luminescence;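 active = inhibition above about 50% at the single tested dose, limit read from the data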;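 note: plate controls were DMSO wells with enzyme for no effect and DMSO wells lacking enzyme for full effect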
SENP8 block-1: inhibitors of human SENP8 protease. Q96LD8. recombinant SENP8, Nedd8 substrate fluorescence. inhibition, % at 20 µM. 0.64% of 360,000 active. AID 602440; in the data active = inhibition mostly above about 40%, no sharp cut-off; inactive = mostly below about 27%
Target sequence (Q96LD8 whole entry, looked up): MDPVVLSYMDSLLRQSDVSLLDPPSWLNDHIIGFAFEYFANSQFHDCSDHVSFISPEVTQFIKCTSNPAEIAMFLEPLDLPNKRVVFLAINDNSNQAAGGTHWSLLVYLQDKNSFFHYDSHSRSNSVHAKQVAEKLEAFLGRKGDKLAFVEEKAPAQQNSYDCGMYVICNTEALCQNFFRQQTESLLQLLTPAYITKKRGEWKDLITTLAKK
Apaf-1 inh: human Apaf-1 inhibition | O14727 | reconstituted apoptosome caspase-3 activity, DEVD-Rh110 fluorescence | inhibition, % at 20 µM | 0.71% of 330,000 active; active = inhibition of at least 40% at 20 µM;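 note: plate controls were DMSO wells for no effect and DEVD-CHO caspase inhibitor wells for full effect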
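detection = Rh110 fluorescence intensity | test system = biochemical Apaf-1 apoptosome reconstitution | also added = cytochrome c and DEVD-Rh110 substrate | schedule = 30 min plus 50 min, RT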
SENP8 block-2: blocks the human protease SENP8 | purified SENP8, Z-RLRGG-aminoluciferin cleavage, luminescence | AID 2540 | 1.2% of 330,000 active | inhibition, % at 10 µM; in the data active = inhibition above about 50%
SENP8 conf: human SENP8 inhibition, confirmed | shares compounds with SENP7 inh | Recombinant SENP8, Z-RLRGG-aminoluciferin luminescence, 60 min | inhibition, % at 12.5 µM | 40% of 6,200 active;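 active = mean inhibition across replicates above about 50%, limit read from the data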
SENP6 confirm: human SENP6 inhibition, confirmed; 58% of 6,200 active; shares compounds with SENP7 inh; recombinant SENP6, Z-RLRGG-aminoluciferin luminescence; inhibition, % at 12.5 µM
SENP7 confirm: human SENP7 inhibition, confirmed; shares compounds with SENP7 inh; recombinant SENP7, Z-RLRGG-aminoluciferin luminescence, 40 min; inhibition, % at 12.5 µM; 69% of 6,200 active; AID 488917
Casp3 select: caspase-3 inhibition (SENP selectivity assay); shares compounds with SENP7 inh; purified caspase-3, Z-DEVD-aminoluciferin luminescence, 60 min; inhibition, % at 12.5 µM; 60% of 6,200 active;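 active = mean inhibition above about 50%, limit read from the data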;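 note: plate controls were enzyme with DMSO for no effect and wells without caspase-3 for full effect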
Target sequence (P42574 28-227 limits assumed): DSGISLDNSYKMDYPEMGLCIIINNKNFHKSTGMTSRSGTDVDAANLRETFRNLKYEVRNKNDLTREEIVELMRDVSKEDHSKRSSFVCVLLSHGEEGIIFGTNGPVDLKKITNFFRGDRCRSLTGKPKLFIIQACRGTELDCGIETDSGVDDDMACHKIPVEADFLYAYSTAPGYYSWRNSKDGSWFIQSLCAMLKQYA
SENP luc ctr: counter-screen for SENP inhibitors: luminescence interference | shares compounds with SENP7 inh | Pre-incubated SENP8/Z-RLRGG-aminoluciferin, luciferase luminescence interference | inhibition, % at 12.5 µM | 39% of 6,200 active;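 active = mean inhibition above about 50% when retested at one dose, limit read from the data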;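 note: plate controls were DMSO wells with completed reaction for no effect and substrate without enzyme for full effect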
Starred values were filed as active, the others as inactive; i = inactive; ? = inconclusive; . = not tested or not shown.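 Rule for the calls, unless noted: active = mean inhibition above about 50% in the one-dose retest (limit read from the data); inactive = the rest.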

SMILES	UBC13 polyUb	SENP7 inh	SENP6 inh	SENP8 block-1	Apaf-1 inh	SENP8 block-2	SENP8 conf	SENP6 confirm	SENP7 confirm	Casp3 select	SENP luc ctr
Cc1cc2cc(C(c3nnnn3Cc3ccco3)N3CCc4ccccc43)c(=O)[nH]c2cc1C (stereo not given)	-17	5	1	-162	21	3	.	.	.	.	.
O=C(/C=C/c1ccccc1)Nc1cc(NC(=O)/C=C/c2ccccc2)cc(C(=O)O)c1	?	5	-3	11	11	5	.	.	.	.	.
COCCCNC(=O)C[C@@H]1C[C@@]2(C(=O)OC)CC(C)(C)CC=C2N(Cc2ccccc2)C1=O	.	.	.	11	.	.	.	.	.	.	.
N/C(=N\OC(=O)c1ccc(F)cc1)c1nonc1N	11	98*	96*	26	2	94*	98*	98*	102*	98*	87*
COc1ccc(NC(=O)C(c2cc3ccccc3o2)n2c(=O)c(-c3cc4ccccc4[nH]3)nc3ccccc32)cc1 (stereo not given)	.	.	.	-392	.	.	.	.	.	.	.
COC(=O)[C@]12CCCCC=C1N(Cc1ccco1)C(=O)[C@H](CC(=O)NCc1cccs1)C2	.	.	.	12	.	.	.	.	.	.	.
O=C(Nc1ccc2ccccc2n1)C1CCCCC1	10	74*	60*	14	-19	48	61*	58*	88*	74*	68*
Brc1ccc(-c2nc(N/N=C/c3cccnc3)c3ccccc3n2)cc1	11	90*	90*	-105	10	85*	5	5	2	5	3
O=C(/C=C/c1ccc(Cl)c(Cl)c1)N1CCc2ccccc21	-3	66*	9	15	-3	-12	-13	-8	-6	8	1
Cc1ccc(NC(=O)C(=O)c2c[nH]c3ccccc23)cc1	0	70*	66*	16	-7	47	52*	49	87*	45	11
CNc1cnc(-c2cccc(C(=O)N3CCOCC3)c2)cn1	.	.	.	-466	.	.	.	.	.	.	.
COc1ccc2oc(=N)c(C(=O)Nc3ccccc3)cc2c1	-10	72*	62*	-203	25	45	34	35	69*	57*	20
O=C(N/N=C/c1cccc(Oc2ccccc2)c1)c1cccc(O)c1	4	38	60*	5	20	37	48	43	62*	28	22
CCC1(C)N=C(c2ccc3c(c2)OCO3)CC(c2ccccc2O)N1 (stereo not given)	4	2	91*	-151	-13	78*	82*	46	13	48	63*
COc1cccc(CN2CCC2(C)C(=O)Nc2cccc(NS(C)(=O)=O)c2)c1OC (stereo not given)	.	.	.	12	.	.	.	.	.	.	.
N#CC1(NC(=O)COC(=O)c2ccccc2[N+](=O)[O-])CCCCC1	0	-2	-4	3	-12	0	.	.	.	.	.
CC(C)(C)C(=O)c1c(N)[nH]c(C(=O)c2ccccc2)c1-c1c(F)cccc1F	.	.	.	16	.	.	.	.	.	.	.
Cc1ccc(C)c(-c2nc3cc(N)ccc3o2)c1	16	17	55*	-413	4	30	27	27	69*	26	50*
COc1ccc(C(=O)C2CCCN(C(=O)c3ccc4nccnc4c3)C2)c(C)c1 (stereo not given)	-9	-7	57*	-2	3	7	-21	-17	-8	-8	-5
COc1ccc(-c2csc(NC(=S)NC(=O)/C=C/c3ccco3)n2)cc1OC	.	.	.	31	.	.	.	.	.	.	.
CN(C)S(=O)(=O)Oc1cccc(C(=O)Nc2cccc(Cl)c2)c1	6	89*	51*	10	18	76*	85*	85*	97*	69*	75*
O=C(Nc1ccccc1)N1CC=C(c2ccc(F)cc2)CC1	3	35	52*	-21	-1	0	25	18	59*	30	42
Cc1ccc2ccccc2c1NC(=O)CNCc1ccccc1	.	.	.	0	.	.	.	.	.	.	.
COc1ccc(CCNC(=O)Nc2ccc3nc([C@@H]4O[C@H](CO)[C@@H](O)[C@H](O)[C@H]4O)[nH]c3c2)cc1Br	.	.	.	-2	.	.	.	.	.	.	.
O=[N+]([O-])c1cccc(NN=Nc2ccccc2)c1	-3	69*	64*	25	13	70*	71*	69*	88*	36	67*
SMILES	UBC13 polyUb	SENP7 inh	SENP6 inh	SENP8 block-1	Apaf-1 inh	SENP8 block-2	SENP8 conf	SENP6 confirm	SENP7 confirm	Casp3 select	SENP luc ctr
O=C(CCC(=O)OCCCC(F)(F)C(F)(F)F)Nc1ccccc1	0	99*	-22	16	-5	0	-2	-1	-6	-5	-4
Cc1ccc(S(=O)(=O)N2C3CC(c4ccccc4)N(S(=O)(=O)c4ccccc4Cl)CC3C(=O)C[C@H]2c2ccccc2)cc1 (stereo not given in full)	.	.	.	15	.	.	.	.	.	.	.
COc1ccc(/C=C2\CCC(C3CCCC3)C2=O)cc1 (stereo not given)	-3	90*	54*	13	-2	77*	45	49	50	69*	11
Cc1[nH]n(-c2ccccc2)c(=O)c1CCO	4	8	4	7	6	-2	.	.	.	.	.
Cc1cc(NC(=O)Nc2cccc(Cl)c2)no1	.	.	.	10	.	.	.	.	.	.	.
CCOC(=O)/C(=N\Nc1ncnc2ccccc12)c1ccc(OC)cc1	-13	65*	77*	15	15	74*	24	70*	90*	48	8
CCCC(=O)Nc1ccc2oc(-c3ccc(OC)c(Br)c3)nc2c1	15	51*	21	-274	3	-20	-7	0	2	6	5
C/C(=N\NC(=O)c1nn(C)c(C)c1Br)c1ccc(NC(=O)c2ccoc2C)cc1	-22	60*	41	-8	2	-7	-2	2	0	12	13
COc1cccc(CN2CCC2(C)C(=O)Nc2cccc(Oc3ccccc3)c2)c1OC (stereo not given)	.	.	.	13	.	.	.	.	.	.	.
COc1cc(OC)cc(C(=O)Nc2ccc3nc4n(c(=O)c3c2)CCCC4)c1	6	86*	87*	7	5	77*	58*	82*	96*	92*	80*
N#C/C(=C/c1cccs1)c1nc2ccccc2[nH]1	-14	57*	48	-68	7	30	44	48	84*	58*	22
